Published values pooled from the literature.
Lines come from different studies, so protocols differ.
HTR1D: 5-hydroxytryptamine receptor 1D (HTR1D, Homo sapiens, UniProt P28221)
HDAC8: Histone deacetylase 8 (HDAC8, Homo sapiens, UniProt Q9BY41)
ALOX5: Polyunsaturated fatty acid 5-lipoxygenase (ALOX5, Homo sapiens, UniProt P09917)

Compound | target | test | test system | conditions | inhibition [%]
CCCNc1nc2ccccc2n1Cc1ccc(Cl)cc1 | HTR1D | cell-free assay |  | 10 µM | -20.3
CCOC(=O)C1=C(C)NC(c2ccccc2)=C(C(=O)OCc2ccccc2)C1C#Cc1ccccc1 (stereo not shown) | Adenosine receptor A3 (Mus musculus, UniProt Q61618) | ligand displacement, radioligand |  | 10 µM, cell membranes | 32
O=C(/C=C/c1ccc(O)c(O)c1)O[C@@H]1C[C@](O)(C(=O)O)C[C@@H](O)[C@H]1O | HDAC8 | enzyme activity, inhibitor |  | 10 µM | 58.2
Cc1occ(O)c(=O)c1C(=O)O | ALOX5 | enzyme activity, inhibitor, fluorescence |  | 1 mM | > 70
COc1cc2c3c(c1OC)-c1cc4c(cc1CC3N(C)CC2c1ccccc1)OCO4 (stereo not shown) | HTR1D | ligand displacement, radioligand |  | 10 µM | < 50
C/C=C(/C)C(=O)O[C@@H]1[C@H](OC(C)=O)c2c(ccc3ccc(=O)oc23)OC1(C)C | HDAC8 | enzyme activity, inhibitor |  | 10 µM | 40.9
O=C(c1ccc(Cl)cc1)N(Cc1ccccc1)C1CCCCC1 | Substance-K receptor (TACR2, Homo sapiens, UniProt P21452) | cell-free assay |  | 10 µM | 15
CCn1ccc(=S)c(O)c1C | ALOX5 | enzyme activity, inhibitor, fluorescence |  | 1 mM | > 70
CC1(C)CC[C@]2(C)CC[C@]3(C)[C@H]4CC=C5[C@@H](CC[C@H](O)C5(C)C)[C@]4(C)CC[C@@]3(C)[C@@H]2C1 | HDAC8 | enzyme activity, inhibitor |  | 10 µM | 44.8
Oc1cccc(Nc2nc(-c3ccc(F)cc3F)cs2)c1 | Mu-type opioid receptor (OPRM1, Homo sapiens, UniProt P35372) | ligand displacement |  | 10 µM | 14.2
COc1cc(Cl)c(C(=O)N[C@@H](CN[C@H]2CC[C@@H](N)CC2)Cc2ccc(C#N)cc2)cc1-c1ccc(CN[C@H](C)c2ccc(C)cc2)o1 | Somatostatin receptor type 4 (SSTR4, Homo sapiens, UniProt P31391) | calcium signal, antagonist |  | 10 µM | 12
CCN(CC)c1ccc(C2Nc3ccc(C(=O)c4ccccc4)cc3NC3=C2C(=O)CC(C)(C)C3)cc1 (stereo not shown) | HTR1D | ligand displacement, radioligand |  | 10 µM | 25
COC(=O)[C@]1(O)C[C@@H](O)[C@@H](O)[C@H](OC(=O)/C=C/c2ccc(O)c(O)c2)C1 | HDAC8 | enzyme activity, inhibitor |  | 10 µM | 60.5
CCN1CCN(Cc2ccc(NC(=O)c3ccc(C)c(/C=C/c4cnc5[nH]ccc5c4OC)c3)cc2C(F)(F)F)CC1 | Mitogen-activated protein kinase kinase kinase 4 (MAP3K4, Homo sapiens, UniProt Q9Y6R4) | target engagement in cells, inhibitor, chemoproteomics | A-375 | 50 nM | -0.65
CC1(C)CC[C@]2(C)CC[C@]3(C)C(=CC[C@@H]4[C@@]5(C)CC[C@H](O)C(C)(C)[C@@H]5CC[C@]43C)[C@@H]2C1 | HDAC8 | enzyme activity, inhibitor |  | 10 µM | 34.9
COc1ccc(Cc2nnc(NS(=O)(=O)c3cccc4ccccc34)s2)cc1 | Glutathione hydrolase 1 proenzyme (Homo sapiens, UniProt P19440) | enzyme activity in cells, inhibitor | NIH3T3 | 100 µM | 59
